assay: Toxicity liver stage against HepG2, at 10uM; type: cell-based; parameters: test concentration 10 uM, cell line HepG2-A16-CD81EGFP; conditions: human, HepG2-A16-CD81EGFP cells; read-out: INHIBITION
In short: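 Uninfected HepG2-A16-CD81EGFP cells, 3 × 10^3 per well, 1536-well, plated on prespotted compound at 10 μM final, parasite-free screening media added to match infected plates; puromycin 10 μM positive, DMSO 0.5% negative; run in parallel with 48 h PbLuc assay at 37 °C, 5% CO2; viability by CellTiter-Glo luminescence, normalized to controls.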

| Structure (SMILES) | cytotoxicity at 10 µM [%] |
| --- | --- |
| O=C(C1CCS(=O)(=O)C1)N1CCC(=Cc2cccc(F)c2)CC1 (stereo unspecified) | 10.6 |
| CCC(C)Oc1ccc(CNCCNS(C)(=O)=O)cc1Cl (stereo unspecified) | -6.78 |
| CC(NC(=O)c1cccs1)C(=O)NCc1ccccc1CN1CCCC1 (stereo unspecified) | -14.2 |
| CCCc1noc(C2CC(=O)N(CCN(C)C)C2)n1 (stereo unspecified) | 5.48 |
| O=C(NCCN1CCOCC1)Nc1cc(F)ccc1-n1cccn1 | -14.9 |
| CC(=O)N(Cc1noc(C)n1)C1CCN(Cc2ccon2)C1 (stereo unspecified) | 4.74 |
| NC(=O)c1ccc(C2CCCN2C(=O)Cn2nc3ccccc3n2)s1 (stereo unspecified) | 9.15 |
| C/N=C1\c2cc3cc(OC)ccc3n2CCN1Cc1ccccc1 | 80.4 |
| CC(=O)N(C)C1CCN(c2ncc3c(n2)CCN3c2ccccc2)C1 (stereo unspecified) | -9.62 |
| c1coc(-c2nnc([C@H]3CCN(Cc4ccc5c(c4)OCO5)C3)o2)c1 | -0.0837 |
| NC(=O)CC1CCCN(C(=O)NCC2(c3cccs3)CCCC2)C1 (stereo unspecified) | 1.9 |
| O=C(c1ncccn1)N1C[C@H]2CCC[C@@]2(COCC2CCOCC2)C1 | -1.11 |
| Cc1nn(C)c2cnn(C(C)C(=O)NCc3cccnc3)c12 (stereo unspecified) | 9.77 |
| NC(=O)NC(CC(=O)NCCc1ccc(F)cc1)c1ccccc1 (stereo unspecified) | -2.39 |
| O=S(=O)(c1cccc(F)c1)N1CCCCC1c1ccn[nH]1 (stereo unspecified) | 0.692 |
| CCOc1ccc(NC(=O)Cn2cc(I)cn2)cc1 | 9.84 |
| CCn1nc2c(cc1=O)CN(Cc1nc(C)c3ccccc3n1)CC2 | -9.35 |
| Cc1cnc(CC2COCCN(C(=O)c3cncs3)C2)cn1 (stereo unspecified) | 3.65 |
| CN(C)CC1(O)CCN(S(=O)(=O)c2ccc(Cl)cc2)C1 (stereo unspecified) | -13.9 |
| Cc1cccc(CN2C(=O)CC[C@@H]3[C@H]2CCN3CC2CCOCC2)n1 | 5.89 |
| COc1ccc(C2CCCN2C(=O)Nc2ccc(OC)nc2)cc1 (stereo unspecified) | 2.58 |

| Structure (SMILES) | cytotoxicity at 10 µM [%] |
| --- | --- |
| COc1ncccc1NC(=O)NC(CCCO)c1ccccc1 (stereo unspecified) | 11.2 |
| CC(C)c1csc(C(=O)N2CCCC(Cn3cc(CO)nn3)C2)n1 (stereo unspecified) | 6.29 |
| Cc1ccc(CN(C)C(=O)CCNS(=O)(=O)c2cccnc2)cc1 | -10.6 |
| COc1cc(CNCC2CN(C3CC3)CCO2)cc(OC)c1 (stereo unspecified) | -24.3 |
| CCc1n[nH]c(C2CN(C(=O)CCc3cscn3)CCO2)n1 (stereo unspecified) | -8.42 |
| c1ccc2c(c1)CC(n1ccnc1-c1cc3n(n1)CCCNC3)CO2 (stereo unspecified) | -8.26 |
| c1ccc(Cc2noc(CN3CCOC(Cn4cccn4)C3)n2)cc1 (stereo unspecified) | -6.67 |
| Cc1cnn(C2CN(CC(=O)N(C)Cc3cccs3)C2)c1 | -16.1 |
| O=C(C1CCOC1)N1CCc2ncnc(-c3cccnc3)c2CC1 (stereo unspecified) | -3.13 |
| Cc1cc(Cn2cncc(Br)c2=O)on1 | 15.2 |
| COc1cc2c(cc1CNCc1cccnc1-n1cccn1)OC(C)C2 (stereo unspecified) | 4.6 |
| CCC(NS(C)(=O)=O)c1ccccc1OC (stereo unspecified) | -43.1 |
| COc1cn(CC(=O)N2CCC(c3ccccc3)CC2)c(C)cc1=O | 1.11 |
| O=C(Nc1ccccc1)N1CCn2c(nnc2C2CCCN2)C1 (stereo unspecified) | 2.91 |
| CC1N(CC2CC2)C(=O)COC12CCN(C(=O)c1ccno1)CC2 (stereo unspecified) | 0.104 |
| CN(C)C1CCN(C(=O)C2SCCc3ccccc32)CC1 (stereo unspecified) | -4.67 |
| CCc1nnc2n1CCN(C(=O)c1cnc(-c3cccs3)s1)C2 | -3.28 |
| CCc1nccn1CCNC1CCN(c2nc3ccc(Cl)cc3s2)CC1 | 28.8 |
| c1ccc([C@@H]2CN(Cc3cccnc3)C[C@H]2c2cc[nH]n2)cc1 | -4.24 |
| O=C(NCc1ccccn1)[C@@]12CCO[C@@H]1CCN(Cc1ccccn1)C2 | -112 |
| Cc1ccccc1C(=O)N1CCC2(CC1)CC(c1cnn(C)c1)CO2 (stereo unspecified) | -75 |

| Structure (SMILES) | cytotoxicity at 10 µM [%] |
| --- | --- |
| CN(C)S(=O)(=O)c1ccc(CN2CCCC2c2ccsc2)o1 (stereo unspecified) | -8.72 |
| CCc1c(C)nc2n(c1=O)CC(C(=O)Nc1ccccc1F)CS2 (stereo unspecified) | 1.57 |
| Cc1ccc(C(C(=O)N2CCN(C(=O)c3ccc[nH]3)CC2)N(C)C)cc1 (stereo unspecified) | -10.7 |
| CCC(C)(C)NC(=O)CN(Cc1cccc(O)c1)C1CCC(O)CC1 (stereo unspecified) | -2.22 |
| c1nc2n(n1)CC(NCc1csc(-c3ccsc3)n1)CC2 (stereo unspecified) | 3.79 |
| O=C(O)c1cc(C=Cc2cccc3ccccc23)ncn1 | -12.1 |
| CN(Cc1cc[nH]n1)C(C(=O)O)c1ccc(Cl)cc1 (stereo unspecified) | 0.595 |
| CC(C)NC(=O)NC[C@H]1C[C@@H]2CCN1C[C@@H]2CN(C)c1ccccc1 | 1.95 |
| Cc1cc(C)n(CC2CCCN2C(=O)c2c[nH]c3ncccc23)n1 (stereo unspecified) | -0.808 |
| Cc1nc(CN2CCc3ncnc(-c4cccnc4)c3CC2)cs1 | 7.51 |
| c1cc2c(cc1CN1CC[C@H]3CO[C@H](CN4CCCC4)[C@H]3C1)OCO2 | 0.355 |
| Cc1ccc(C)c2c(O)cc(CN3CCC(=O)NCC3C)nc12 (stereo unspecified) | 2.11 |
| CCOc1ccccc1C(=O)NCCC(O)c1ccoc1 (stereo unspecified) | -16.4 |
| COC(=O)c1sccc1S(=O)(=O)N1CCC(Oc2cccnn2)CC1 | -4.82 |
| Cc1cc(-c2cnc(NC3CC3)nc2-c2ccc(C)o2)on1 | 2.26 |
| COc1ccc(-c2cc3nn(CC(N)=O)c(=O)n3c(C)n2)cc1 | -5.29 |
| COCC(=O)NCc1cc(=O)n2c(n1)CN(CC1CCOC1)CCC2 (stereo unspecified) | 1.47 |
| O=C1CC[C@H](C(=O)Nc2cnn(-c3ccccc3Br)c2)N1 | -2.84 |
| Cc1ccc(-c2nc(CNC(C)CCO)[nH]c2-c2ccccn2)cc1 (stereo unspecified) | -6.78 |
| O=C(Cc1ccn[nH]1)N1CCc2cc(Br)sc2C1 | 4.42 |
| CCN1CC2(CC1=O)CN(Cc1ccoc1)CCN(C(=O)C(C)C)C2 (stereo unspecified) | 9.14 |

| Structure (SMILES) | cytotoxicity at 10 µM [%] |
| --- | --- |
| CC(C)Oc1cccc2c1c(NC(=O)CN(C)C)nn2CC(F)(F)F | -9.69 |
| Cc1nnc2n1CCN(Cc1csc(Cc3ccccc3)n1)C2 | -9.41 |
| CN(C)C1CCCN(C(=O)c2ccc3sc4c(c3c2)CCNC4=O)CC1 (stereo unspecified) | -8.58 |
| O=C(O)CCNC(=O)Cc1csc(-c2cccc(Cl)c2)n1 | 8.32 |
| CC(C)NC(=O)N1CCc2onc(C(=O)Nc3cccnc3)c2C1 | 4.32 |
| CN1CCC(CCc2ccnc(NC(=O)c3ccccn3)c2)CC1 | -2.12 |
| CC(NC(=O)Cn1cccnc1=O)c1ccc(OC(F)(F)F)cc1 (stereo unspecified) | 1.66 |
| CCC(=O)N1CC[C@@H]2[C@H](CC1)N(Cc1cccc(C)n1)CCS2(=O)=O | -1.31 |
| CCOC(=O)N1CCN(CC(=O)Nc2ccc(F)cc2Cl)CC1 | 6 |
| CCc1nc(C)c(CN2CCOC(CCCC(C)C)C2)[nH]1 (stereo unspecified) | -20 |
| NC(=O)N1CCCCCC1C1CCN(c2nccc(C(F)(F)F)n2)CC1 (stereo unspecified) | 4.82 |
| CCCn1nc2c(cc1=O)CN(CCS(C)(=O)=O)CC2 | -8.87 |
| CNc1nc(CNC(=O)Nc2ccccc2OC(C)C)cs1 | -12.1 |
| COc1cc(C(=O)Nc2c(C)noc2C)ccc1C | -15 |
| O=C(C1CCS(=O)(=O)CC1)N1CCC(Cc2ccc(F)cc2)CC1 | -41.9 |
| CNC(=O)CN1CCOCC2(CCCN(Cc3ccsc3)C2)C1 (stereo unspecified) | 2.61 |
| CC(NC(=O)CCCC(=O)c1cccs1)c1nnc2n1CCC2 (stereo unspecified) | -10.2 |
| c1ccc(CCc2n[nH]c(C3CCC3)n2)cc1 | -3.58 |

— ChEMBL document CHEMBL4513216, “Probing the Open Global Health Chemical Diversity Library for Multistage-Active Starting Points for Next-Generation Antimalarials” (ACS Infect Dis, 2020)
